Hits are enriched below; roughly 0.89% of the tested compounds scored in any of these assays.
Arrestin-AP2 inh – blocks beta-arrestin peptide binding to AP2 adaptin; FITC-arrestin peptide / GST-AP2 beads, flow cytometry; AP2 beta2 appendage carries R879A mutation; inhibition, % at 10 µM; 340,000 tested, 0.31% active; AID 504490;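 active = inhibition above a set limit, near 3 SD of compounds lacking own fluorescence, cut at about 54% in these data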;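 note: plate controls were DMSO wells for no effect and 5 µM unlabelled arrestin peptide for full effect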
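Measured by: flow cytometry, FL1 (488/535 nm); Material: AP2 appendage R879A on GSH beads; Evaluation: percent response; Timing: pre-incubation 12 min, peptide binding 1 h, room temperature; Also added: 50 nM FITC-arrestin peptide; Medium: PBS with 0.05% Tween 20 and 0.1% BSA.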
PG9 Ab binder – small molecules binding HIV-1 gp120 antibody PG9; TR-FRET gp120-PG9 antibody binding; inhibition, % at 6.7 µM; 360,000 tested, 0.43% active; AID 624416; in the data active = inhibition above about 8.5%
hiPSC survival – enhancers of human iPSC single-cell survival. hiPSC single-cell survival, ATPlite luminescence; 100% = ROCK inhibitor wells, 0% = DMSO. survival enhancement, % at 20 µM. 360,000 tested, 0.044% active. AID 602274; in the data active = survival enhancement above about 18%;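 note: cells exposed to compounds for 16 hours before the ATP read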
ABCB6 inh 2 – human ABCB6 transporter inhibition; AID 602162; Q9NP58; fluorescence ratio to DMSO, % at 10 µM; 360,000 tested, 0.19% active; K562-ABCB6 porphyrin accumulation, flow cytometry, 1 h; hits give low values;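 active = fluorescence ratio to DMSO below 75%, the collection mean minus 3 SD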;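 note: signal is porphyrin accumulated inside mitochondria; 100% equals median channel fluorescence of DMSO control wells; lower ratio means ABCB6 inhibition with less porphyrin fluorescence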
Target sequence (Q9NP58 whole entry, looked up): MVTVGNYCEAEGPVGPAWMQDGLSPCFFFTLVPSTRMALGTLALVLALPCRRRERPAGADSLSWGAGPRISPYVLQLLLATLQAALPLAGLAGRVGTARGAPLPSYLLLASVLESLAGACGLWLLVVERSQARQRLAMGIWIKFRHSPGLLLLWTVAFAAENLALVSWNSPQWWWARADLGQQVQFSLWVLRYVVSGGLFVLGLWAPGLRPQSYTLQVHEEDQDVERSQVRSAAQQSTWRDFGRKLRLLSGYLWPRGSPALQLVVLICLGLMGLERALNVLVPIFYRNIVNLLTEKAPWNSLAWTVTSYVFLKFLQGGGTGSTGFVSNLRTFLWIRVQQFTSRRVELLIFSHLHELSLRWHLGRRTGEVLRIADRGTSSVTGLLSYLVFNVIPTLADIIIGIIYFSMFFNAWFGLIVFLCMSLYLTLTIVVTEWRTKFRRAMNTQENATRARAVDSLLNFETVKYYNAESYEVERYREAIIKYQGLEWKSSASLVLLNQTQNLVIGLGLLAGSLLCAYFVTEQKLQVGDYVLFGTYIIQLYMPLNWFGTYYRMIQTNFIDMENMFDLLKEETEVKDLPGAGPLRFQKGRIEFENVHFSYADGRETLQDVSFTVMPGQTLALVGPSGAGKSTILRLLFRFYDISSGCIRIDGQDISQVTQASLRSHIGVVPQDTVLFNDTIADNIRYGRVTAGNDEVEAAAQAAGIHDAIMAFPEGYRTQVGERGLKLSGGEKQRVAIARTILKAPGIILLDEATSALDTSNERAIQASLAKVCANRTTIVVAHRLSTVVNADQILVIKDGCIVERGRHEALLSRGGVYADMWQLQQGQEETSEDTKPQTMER
PG9 bind confirm – confirmation of small molecules binding HIV-1 gp120 antibody PG9; inhibition, % at 6.7 µM; TR-FRET PG9 antibody binding, biochemical; AID 651571; 1,500 tested, 90% active; shares compounds with PG9 Ab binder; in the data active = inhibition above about 9%
PGV04 Ab binding – counter-screen for PG9 binders: binding control antibody PGV04. AID 651604. 1,500 tested, 95% active. inhibition, % at 6.7 µM. TR-FRET PGV04 antibody-gp120 binding, biochemical. shares compounds with PG9 Ab binder; in the data active = inhibition above about 9.5%
PG9 binder DR – PG9 antibody binding, dose response; shares compounds with PG9 Ab binder; TR-FRET PG9 antibody-gp120 binding inhibition; IC50, µM; 95 tested, under 10 active; in the data active = IC50 below about 10 µM
PGV04 DR counter – binds control antibody PGV04 in PG9 counter-screen. AID 651937. TR-FRET binding to control antibody PGV04. shares compounds with PG9 Ab binder. 95 tested, 20% active. IC50, µM
PG126 DR counter – counter-screen for PG9 binders: binding to control antibody PG126. shares compounds with PG9 Ab binder. TR-FRET binding to antibody PG126, counterscreen. IC50, µM. 95 tested, 20% active. AID 651939
* marks the source's active call; other numbers are inactive results; i = inactive; / = not tested or not shown. Cut-off read from the data, not from the text of the source, unless noted: active = IC50 below about 9 µM; inactive = the rest.

SMILES | Arrestin-AP2 inh | PG9 Ab binder | hiPSC survival | ABCB6 inh 2 | PG9 bind confirm | PGV04 Ab binding | others
CN(c1ccc(F)cc1)S(=O)(=O)c1ccc2[nH]cc(C(=O)O)c(=O)c2c1 | -6 | 9.6* | -1 | 101 | 16* | 19*
CCOc1ccccc1N(C)S(=O)(=O)c1ccc2[nH]cc(C(=O)N(CCOC)CCOC)c(=O)c2c1 | -18 | 3 | 0 | 107 | / | /
Cc1ccc2[nH]c3c(=S)nc[nH]c3c2c1 | 5 | 72* | -1 | 89 | 44* | 21* | PG9 binder DR=>67;PGV04 DR counter=i;PG126 DR counter=i
N#Cc1c(N)c(C#N)c(-c2ccc3c(c2)OCO3)c2c1CCCC2 | 8 | 11* | -2 | 85 | 10* | 23*
COc1cc(/C=C(/NC(=O)c2ccccc2)C(=O)Nc2ccccc2)c([N+](=O)[O-])cc1OC | -1 | -2 | 1 | 102 | / | /
O=C(COC(=O)c1ccccc1C(=O)c1ccc(Cl)cc1)NCCc1ccccc1 | 30 | -2 | 1 | 97 | / | /
C[C@@H]1CN(C(=O)OC(C)(C)C)CCN1c1ccc(N2CCN(Cc3ccccc3)[C@@H](C)C2)c(C#N)c1 | / | -1 | / | / | / | /
COc1cccc(CNC(=O)Cn2c(=O)c3cccn3c3ccccc32)c1 | -6 | 19* | 0 | 106 | 24* | 44*
COC(=O)c1cc2c(c3c4cc(F)ccc4n(S(=O)(=O)c4cccc(C)c4)c13)C(=O)N(c1ccc(OC)cc1)C2 | / | 0 | / | / | / | /
CC(C)c1ccc(-c2c(C#N)c(N)nc(SCC(=O)N3CCCCC3)c2C#N)cc1 | 9 | 42* | 2 | 98 | 69* | 66* | PG9 binder DR=6*;PGV04 DR counter=3.4*;PG126 DR counter=4*
Cc1cc2cc(CN3C(=O)c4ccccc4C3=O)ccc2n1C | -7 | 31* | 0 | 425 | 39* | 63*
O=C(O)Cc1ccc2sc(-c3ccccc3)nc2c1 | 3 | 9.0* | 1 | 96 | 11* | 17*
COc1ccc(OCC(=O)Nc2cc(S(=O)(=O)N3CCCC3)ccc2OCC(F)(F)F)cc1 | -8 | 9.3* | 0 | 99 | 21* | 28*
O=C(CSc1nnc(-c2ccc(Br)cc2)n1C1CCCCC1)N1CCCC1 | -2 | 9.3* | -3 | 96 | 8.7* | 10*
COCCNC(=O)CSc1cc(-c2ccccc2)c2ccc(OC)cc2n1 | 19 | 16* | -1 | 94 | 21* | 26*
COc1ccc(CC(=O)NNC(=O)c2ccccc2)cc1OC | 2 | -1 | 0 | 90 | / | /
CCc1ccc2[nH]c3nc(C)cc(C)c3c(=O)c2c1 | 4 | 25* | 1 | 92 | 16* | 23*
CCOC(=O)c1cc(-c2ccc(C)cc2)nc2nc(SC)[nH]c(=O)c12 | 12 | 24* | -1 | 100 | 33* | 34*
CC(C)c1ccc(-c2c(C#N)c(N)nc(SCC(=O)N3CCCCCC3)c2C#N)cc1 | / | 83* | / | / | 89* | 92*
CCc1ccc(CNC(=O)CCCn2c(=O)c3cccn3c3cccnc32)cc1 | 19 | 2 | 0 | 96 | / | /
CCOC(=O)CNC(=O)CSc1ncnc2c1cnn2-c1ccccc1 | -8 | -2 | 0 | 92 | / | /
CC1(C(=O)Nc2ccccc2)Cc2c(-c3ccc4c(c3)OCO4)ccnc2O1 (stereo not given) | / | -1 | 4 | 99 | / | /
CN(C)c1ccc(C(=O)Nc2ccc(S(=O)(=O)Nc3nccs3)cc2)cc1 | 28 | 26* | 0 | 101 | 38* | 47*
Cc1cc(N2CCNC[C@H]2C)ccc1N1CCN(Cc2ccccc2)[C@H](C)C1 | / | -3 | / | / | / | /
Cc1cccc(NC(=O)CNC(=O)c2sc3ccccc3c2Cl)n1 | -2 | 12* | 0 | 101 | 4 | 41*
SMILES | Arrestin-AP2 inh | PG9 Ab binder | hiPSC survival | ABCB6 inh 2 | PG9 bind confirm | PGV04 Ab binding | others
Cc1ccc(NC(=O)CSc2nc3sc(C)cc3c(=O)n2C)cc1 | 15 | 17* | 0 | 101 | 16* | 26*
COc1ccc2nc(SCC(=O)N3CC(=O)Nc4ccccc43)c(C#N)cc2c1 | 5 | 0 | 0 | 111 | / | /
O=C(Nc1ccccc1NC(=O)c1ccccc1Cl)c1ccccc1Cl | 36 | -1 | 0 | 100 | / | /
C#CCn1c(=NC(=O)c2ccco2)sc2cccc(Cl)c21 | 9 | 16* | 0 | 96 | 16* | 45*
Cc1[nH]c(=O)[nH]c(=O)c1CCSSCCc1c(C)[nH]c(=O)[nH]c1=O | / | 1 | / | / | / | /
COc1ccc(C2C(C(=O)c3ccc(C)o3)=C(O)C(=O)N2Cc2cccnc2)cc1 (stereo not given) | 4 | 13* | 0 | 97 | 23* | 29*
Cc1cc(N2CCN(CC(C)(C)O)C[C@H]2C)ccc1N1CCN(Cc2ccccc2)[C@@H](C)C1 | / | -1 | / | / | / | /
Cc1cc(C)c(S(=O)(=O)NCc2ccc3c(c2)OCO3)cc1C | 4 | 1 | 1 | 95 | / | /
Cc1cccc(C)c1NC(=O)Cn1c(=O)c2cccn2c2ccccc21 | -7 | 7 | 0 | 107 | / | /
COC(=O)c1cc(Br)c(=O)n(-c2cccc(F)c2)c1 | -2 | 11* | 1 | 85 | 19* | 23*
CC(C)Cn1c(N)c(C(=O)COC(=O)c2cc3ccccc3cc2O)c(=O)n(C)c1=O | 0 | -1 | -2 | 90 | / | /
CCN(C(=O)c1cc2c(=O)[nH]c3ccc(C)cc3c2s1)c1ccc(F)cc1 | 12 | 15* | 0 | 101 | 14* | 24*
COCCN1Cc2cc(C(=O)OC)c3c(c2C1=O)c1cc(OC)ccc1n3C(=O)c1ccccc1 | / | 0 | / | / | / | /
COc1ccc(C(=O)Nc2ccc(NC(=O)c3cc(OC)c(OC)c(OC)c3)cn2)cc1 | 2 | 20* | 0 | 99 | 15* | 20*
Cc1ccccc1OCCC(=O)Nc1ccc2c(C)cc(=O)oc2c1 | 4 | 10* | 0 | 95 | 15* | 38*
Nc1[nH]c(C(=O)c2ccccc2)c(-c2ccccc2)c1C(=O)NCCc1c[nH]c2ccccc12 | / | -1 | / | / | / | /
COc1cc(C(=O)O)ccc1OCc1c(C)noc1C | -9 | -1 | 1 | 95 | / | /
